Reference: ChEMBL document CHEMBL1932980, “Structure-activity relationships of 2-amino-3-aroyl-4-[(4-arylpiperazin-1-yl)methyl]thiophenes. Part 2: Probing the influence of diverse substituents at the phenyl of the arylpiperazine moiety on allosteric enhancer activity at the A₁ adenosine receptor” (Bioorg Med Chem, 2012)

Legend:
[1] = target: T1, Adenosine receptor A1 (Homo sapiens) (UniProt P30542); assay: Allosteric enhancer activity at recombinant human A1 adenosine receptor expressed in CHO cells assessed as change in forskolin-induced cAMP production at 0.01 uM after 6 mins by radioimmunoassay; type: functional, cell-based
T1 sequence (whole entry): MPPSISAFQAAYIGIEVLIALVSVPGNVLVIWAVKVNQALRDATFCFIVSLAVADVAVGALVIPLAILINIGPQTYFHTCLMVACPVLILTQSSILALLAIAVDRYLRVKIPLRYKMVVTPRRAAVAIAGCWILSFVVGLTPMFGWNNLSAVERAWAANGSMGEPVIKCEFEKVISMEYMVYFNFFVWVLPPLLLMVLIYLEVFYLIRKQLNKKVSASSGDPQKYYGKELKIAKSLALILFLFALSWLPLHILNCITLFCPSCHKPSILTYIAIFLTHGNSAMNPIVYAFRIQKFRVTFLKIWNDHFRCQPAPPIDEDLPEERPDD
Summary of the method: (§1)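 hA1CHO cells (about 8000 fmol/mg protein) thawed from low-passage stocks, grown in Ham's F-12 with 10% FBS and G-418, then plated 48 h. Test compound at 0.01, 0.1, 1 or 10 µM with CPA (0.05–0.1 nM) for 6 min at 36 °C. Stopped with HCl (final 50 mM). cAMP in acidified extracts measured by radioimmunoassay. Reference enhancer run in each experiment. Four experiments per concentration.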

[2] = target: T1, Adenosine receptor A1 (Homo sapiens); assay: Allosteric enhancer activity at recombinant human A1 adenosine receptor expressed in CHO cells assessed as change in forskolin-induced cAMP production at 0.1 uM after 6 mins by radioimmunoassay; type: functional, cell-based; summary of the method: as §1
[3] = target: T1, Adenosine receptor A1 (Homo sapiens); assay: Allosteric enhancer activity at recombinant human A1 adenosine receptor expressed in CHO cells assessed as change in forskolin-induced cAMP production at 1 uM after 6 mins by radioimmunoassay; type: functional, cell-based; summary of the method: as §1
[4] = target: T1, Adenosine receptor A1 (Homo sapiens); assay: Allosteric enhancer activity at recombinant human A1 adenosine receptor expressed in CHO cells assessed as change in forskolin-induced cAMP production at 10 uM after 6 mins by radioimmunoassay; type: functional, cell-based; summary of the method: as §1
[5] = target: T1, Adenosine receptor A1 (Homo sapiens); assay: Displacement of [3H]DPCPX from recombinant human A1 adenosine receptor expressed in CHO cells at 10 uM after 120 mins by scintillation counting; type: cell-based
Summary of the method: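 Membranes from hA1CHO cells incubated with 1 nM [3H]DPCPX in 50 mM Tris–HCl pH 7.4 at 25 °C for 120 min. Compound added from a 100-fold DMSO stock, so 1% DMSO final, also present in controls. Bound ligand separated on GF/B filters and counted by scintillation. Result given as % of control specific binding.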

[6] = target: Adenosine receptor A2a (Homo sapiens) (UniProt P29274); assay: Displacement of [3H]ZM241385 from recombinant human A2A adenosine receptor expressed in CHO cells at 10 uM after 60 mins by scintillation counting; type: cell-based
Sequence of Adenosine receptor A2a (Homo sapiens) (P29274 whole entry): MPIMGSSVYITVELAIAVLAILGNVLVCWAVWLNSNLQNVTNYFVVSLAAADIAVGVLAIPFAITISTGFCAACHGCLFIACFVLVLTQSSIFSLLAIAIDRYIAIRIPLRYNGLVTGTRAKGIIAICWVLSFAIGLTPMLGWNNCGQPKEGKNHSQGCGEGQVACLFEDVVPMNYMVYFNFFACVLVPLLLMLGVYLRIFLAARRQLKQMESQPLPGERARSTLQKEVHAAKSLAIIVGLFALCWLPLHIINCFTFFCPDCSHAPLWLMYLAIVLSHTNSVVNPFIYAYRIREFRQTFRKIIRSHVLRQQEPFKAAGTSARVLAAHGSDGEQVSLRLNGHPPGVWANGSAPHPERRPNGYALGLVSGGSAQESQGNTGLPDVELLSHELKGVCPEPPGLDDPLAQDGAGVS
Summary of the method: (§2)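 Membranes from hA2ACHO cells incubated with 1 nM [3H]ZM 241385 in 50 mM Tris–HCl, 10 mM MgCl2, pH 7.4 at 4 °C for 60 min. Compound added from a 100-fold DMSO stock, 1% DMSO final, also in controls. Separated by GF/B filtration and counted by scintillation. Result given as % of control specific binding.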

[7] = target: T2, Adenosine receptor A3 (Homo sapiens) (UniProt P0DMS8); assay: Displacement of [3H]MRE3008F20 from recombinant human A3 adenosine receptor expressed in CHO cells at 10 uM after 120 mins by scintillation counting; type: cell-based
T2 sequence (whole entry): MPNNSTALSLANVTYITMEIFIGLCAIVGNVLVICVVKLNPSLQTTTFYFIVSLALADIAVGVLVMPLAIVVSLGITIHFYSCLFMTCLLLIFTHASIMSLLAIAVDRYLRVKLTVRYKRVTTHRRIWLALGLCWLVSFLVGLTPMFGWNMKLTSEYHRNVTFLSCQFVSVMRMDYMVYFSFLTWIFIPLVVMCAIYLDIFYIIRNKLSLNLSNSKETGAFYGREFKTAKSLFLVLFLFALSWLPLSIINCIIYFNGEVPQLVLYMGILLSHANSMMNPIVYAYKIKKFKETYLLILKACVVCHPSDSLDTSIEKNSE
Summary of the method: as §2, with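 “from hA3CHO” for “from hA2ACHO”, “with 2” for “with 1”, “nM [3H]MRE 3008F20” for “nM [3H]ZM 241385”, “MgCl2, 1 mM EDTA,” for “MgCl2,”, “for 120” for “for 60”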

[8] = target: T1, Adenosine receptor A1 (Homo sapiens); assay: Binding affinity to recombinant human A1 adenosine receptor allosteric site expressed in CHO cells assessed as [3H]CCPA Bmax shift at 10 uM after 90 mins relative to control; type: cell-based
Summary of the method: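 Saturation binding of [3H]CCPA (0.05–20 nM) to hA1CHO membranes. Membranes pretreated with adenosine deaminase 3 UI/mL for 30 min at 37 °C. Run in triplicate, 90 min at 25 °C, in 50 mM Tris–HCl pH 7.4, with or without test compound at final 10 µM. Nonspecific binding taken with 1 µM R-PIA. Bmax fitted by LIGAND. Shift is the fold of Bmax increase over control.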

[9] = target: T1, Adenosine receptor A1 (Homo sapiens); assay: Binding affinity to recombinant human A1 adenosine receptor allosteric site expressed in CHO cells assessed as [3H]DPCPX Bmax shift at 10 uM after 90 mins relative to control; type: cell-based
Summary of the method: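 Saturation binding of [3H]DPCPX (0.05–20 nM) to hA1CHO membranes, run in triplicate, 90 min at 25 °C, in 50 mM Tris–HCl pH 7.4, with or without test compound at final 10 µM. Nonspecific binding taken with 1 µM DPCPX. KD and Bmax fitted by LIGAND. Shift is the fold of Bmax increase over control.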

[10] = target: T1, Adenosine receptor A1 (Homo sapiens); assay: Binding affinity to recombinant human A1 adenosine receptor allosteric site expressed in CHO cells assessed as potentiation of CCPA-induced [3H]DPCPX displacement at 10 uM after 90 mins relative to control; type: cell-based
Summary of the method: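 Competition of CCPA (0.01 nM–1 µM) against 1 nM [3H]DPCPX on hA1CHO membranes, run in triplicate, 90 min at 25 °C, in 50 mM Tris–HCl pH 7.4, with or without test compound at 10 µM. Nonspecific binding taken with 1 µM DPCPX. Ki by Cheng–Prusoff. Shift = Ki(CCPA)/Ki(CCPA + 10 µM compound).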

Row | SMILES | Activity [1] [%] | Activity [2] [%] | Activity [3] [%] | Activity [4] [%] | inhibition [5] [%] | inhibition [6] [%] | inhibition [7] [%] | fold change (FC) [8] | fold change (FC) [9] | fold change (FC) [10]
1 | Nc1scc(CN2CCN(C(=O)Cc3ccc(Cl)cc3)CC2)c1C(=O)c1ccc(Cl)cc1 | 2.1 | 0 | -8.1 | -42 | 1 | 0 | 0 | 1.5 | 0.9 | 1.5
2 | Nc1scc(CN2CCN(c3cccc(F)c3)CC2)c1C(=O)c1ccc(Cl)cc1 | -18 | -37 | -86 | -82 | 1 | 1 | 4 | 4.8 | 1 | 3.9
3 | Nc1scc(CN2CCN(c3ccc(F)c(Cl)c3)CC2)c1C(=O)c1ccc(Cl)cc1 | 4.2 | -21 | -60 | -78 | 0 | 0 | 0 | 7 | 1.1 | 5.5
4 | Nc1scc(CN2CCN(c3cccc(F)c3F)CC2)c1C(=O)c1ccc(Cl)cc1 | -13 | -5.2 | -66 | -79 | 0 | 0 | 0 | 4.8 | 1 | 4
5 | Nc1scc(CN2CCN(c3ccccc3F)CC2)c1C(=O)c1ccc(Cl)cc1 | 2.1 | -1 | -9.2 | -15 | 4 | 0 | 0 | 1.1 | 1 | 1.4
6 | Nc1scc(CN2CCN(CC(=O)c3ccc(Cl)cc3)CC2)c1C(=O)c1ccc(Cl)cc1 | -5 | 1 | -25 | -62 | 0 | 1 | 0 | 1.4 | 0.9 | 1.4
7 | Nc1scc(CN2CCN(c3ccc(OC(F)(F)F)cc3)CC2)c1C(=O)c1ccc(Cl)cc1 | 0 | -13 | -51 | -74 | 0 | 0 | 1 | 6.8 | 1.1 | 5.3
8 | Cc1sc(N)c(C(=O)c2cccc(C(F)(F)F)c2)c1C | -8 | -3.4 | -31 | -57 | 0 | 0 | – | 1.3 | 1 | 1.7

Now from value to molecule:

Row | Activity [1] [%] | Activity [2] [%] | Activity [3] [%] | Activity [4] [%] | inhibition [5] [%] | inhibition [6] [%] | inhibition [7] [%] | fold change (FC) [8] | fold change (FC) [9] | fold change (FC) [10] | SMILES
9 | -1 | -22 | -69 | -74 | 1 | 0 | 1 | 5.8 | 1 | 4.5 | Nc1scc(CN2CCN(c3cc(Cl)cc(Cl)c3)CC2)c1C(=O)c1ccc(Cl)cc1
10 | 1.2 | -3.1 | -32 | -76 | 1 | 0 | 2 | 3.1 | 1 | 3.4 | Nc1scc(CN2CCN(CCc3ccc(Cl)cc3)CC2)c1C(=O)c1ccc(Cl)cc1
11 | 0 | -3 | -30 | -76 | 0 | 0 | 0 | 1.6 | 0.9 | 1.6 | Nc1scc(CN2CCN(CCCc3ccc(Cl)cc3)CC2)c1C(=O)c1ccc(Cl)cc1
12 | -1.2 | 0 | -15 | -52 | 0 | 0 | 0 | 3.3 | 0.9 | 2.8 | COc1ccc(N2CCN(Cc3csc(N)c3C(=O)c3ccc(Cl)cc3)CC2)cc1
13 | 0 | -17 | -66 | -82 | 1 | 0 | 0 | 6.1 | 1 | 4.8 | Nc1scc(CN2CCN(c3ccc(F)cc3F)CC2)c1C(=O)c1ccc(Cl)cc1
14 | 4.2 | -3.9 | -56 | -78 | 0 | 0 | 0 | 4.5 | 1 | 3.6 | Nc1scc(CN2CCN(c3c(F)cc(F)cc3F)CC2)c1C(=O)c1ccc(Cl)cc1
15 | -1.2 | -13 | -60 | -62 | 1 | 0 | 3 | 4.6 | 1 | 3.8 | Nc1scc(CN2CCN(c3ccc(Cl)c(Cl)c3)CC2)c1C(=O)c1ccc(Cl)cc1
16 | -6.2 | -10 | -34 | -60 | 1 | 0 | 0 | 1.6 | 0.9 | 1.6 | Nc1scc(CN2CCN(C(=O)c3ccc(Cl)cc3)CC2)c1C(=O)c1ccc(Cl)cc1
17 | -4 | 1.4 | -8.3 | -15 | 1 | 0 | 2 | 1.1 | 0.9 | 1.2 | Nc1scc(CN2CCN(c3ccncc3)CC2)c1C(=O)c1ccc(Cl)cc1
